Screens (PubChem BioAssay)
The list is not random: actives were taken first. Their share in the collection is about 1.1%.
ABCB6 inh 2 – human ABCB6 transporter inhibition | Q9NP58 | K562-ABCB6 porphyrin accumulation, flow cytometry, 1 h; hits give low values | fluorescence ratio to DMSO, % at 10 µM | hit rate 0.19% among 360,000;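 active means fluorescence ratio to DMSO below 75%, the collection mean minus 3 SD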;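 further: signal is porphyrin accumulated inside mitochondria; 100% equals median channel fluorescence of DMSO control wells; lower ratio means ABCB6 inhibition with less porphyrin fluorescence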
FAS-TE inh – blocks the thioesterase domain of human fatty acid synthase; recombinant FAS-TE, OMFH fluorogenic substrate, fluorescence endpoint; inhibition, % at 15 µM; hit rate 0.67% among 360,000; AID 602261;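 active means compounds whose normalised, plate-corrected inhibition of enzyme fluorescence in the single-dose primary screen is 50% or more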;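 further: 0% = DMSO with enzyme and 100% = substrate without enzyme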
hiPSC survival – hiPSC single-cell survival enhancement. AID 602274. survival enhancement, % at 20 µM. hit rate 0.044% among 360,000. ATPlite luminescence; 100% = ROCK inhibitor wells, 0% = DMSO; in the data active means survival enhancement above about 18%;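 further: cells exposed to compounds for 16 hours before the ATP read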
SENP1 inh – blocks the human SENP1 SUMO protease catalytic domain; hit rate 0.21% among 360,000; recombinant SENP1 catalytic domain, CyPet-SUMO1-YPet FRET cleavage; inhibition, % at 10 µM; AID 624204;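 active means inhibition at least 30% at 10 µM, raw YFP signal under a set limit, fluorescence ratio 0.5 to 1.5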;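 further: 0% = enzyme with DMSO and 100% = no enzyme wells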
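Controls: no-enzyme wells low, DMSO-plus-enzyme wells high control. Test system: human recombinant His6-tagged SENP1 catalytic domain enzyme. Reagent: SFCypet-SUMO1-SFYpet FRET protein substrate, 25 nM final. Doses: one dose per compound, 10 µM, 0.5% DMSO. Detection: FRET, CFP and YFP emission. Timing: 50 min reaction at room temperature.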
FAS-TE conf – confirmation of human fatty acid synthase thioesterase inhibitors; shares compounds with FAS-TE inh; recombinant FAS-TE, OMFH fluorogenic substrate, fluorescence; inhibition, % at 15 µM; hit rate 45% among 2,300; AID 624325;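 active means compounds inhibiting the enzyme by at least 50% at 15 µM in any one of the replicates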;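 further: 0% = enzyme with DMSO only and 100% = wells lacking enzyme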
* hit, by the source's call; nt = not tested or not shown.

SMILES | ABCB6 inh 2 | FAS-TE inh | hiPSC survival | SENP1 inh | FAS-TE conf
C[C@@H]1CN([C@H](C)CO)C(=O)c2cc(C3=CCCCC3)cnc2O[C@@H]1CN(C)Cc1ccccc1C(=O)O | 98 | -4 | -2 | 3 | nt
CCc1nc2c(OCC(=O)c3ccc(Cl)cc3Cl)cccn2c1N(C=O)Cc1ccc(OC)cc1 | 99 | 18 | 0 | -22 | nt
COc1ccccc1[C@@H]1C(c2ccccc2)=NN(c2ccc(Br)cc2)[C@H]1C(=O)N1CCOC1=O | 105 | 74* | 0 | -70 | 13
COc1ccc(Cl)cc1-c1cc(C(=O)NCc2ccc(F)cc2)[nH]n1 | 95 | 32 | 0 | -1 | nt
NC(=O)c1ccccc1[N+](=O)[O-] | 103 | -6 | -2 | -2 | nt
COc1cc(/C=C2/SC(=S)N(c3ccccc3)C2=O)ccc1Oc1nc(N2CCOCC2)nc(N2CCOCC2)n1 | 96 | 63* | -2 | 6 | -3
COC(=O)N1C(=O)[C@](c2ccccc2)(C2CCCCC2)N1C(=O)OC | 99 | 80* | -1 | 1 | 95*
O=C(c1ccccc1)n1ccc(-c2cnc(-c3ccccc3)s2)n1 | 104 | 36 | -5 | 4 | nt
CC(=O)c1cccc(S(=O)(=O)Nc2ccc3nc(C)sc3c2)c1 | 93 | -2 | 1 | 5 | nt
CCOC(=O)[C@]12CCCC=C1N(CCc1ccc(OC)c(OC)c1)C(=O)[C@H](CC(=O)N1CCN(C(=O)C3CC3)CC1)C2 | nt | nt | nt | 2 | nt
Cc1ccc(NC2CC(C)NC(=S)N2)cc1 (stereo not drawn) | 104 | -3 | 0 | 0 | nt
CCn1c(=S)sc2c(=O)n(-c3ccccc3)c(SC)nc21 | 98 | 35 | -2 | 0 | nt
CN(CC(=O)Nc1ccc(Cl)cc1)C1CCCCC1 | 96 | 1 | 0 | 0 | nt
O=C(COc1ccc2c3c(c(=O)oc2c1)CCC3)N1CCN(c2ccccc2)CC1 | 130 | 50* | 0 | 1 | 34*
O=C(CCN1C(=O)/C(=C/c2ccccc2Cl)SC1=S)Nc1ccccc1C(=O)O | 103 | 71* | 0 | 3 | 77*
O=[N+]([O-])c1cc(CS(=O)(=O)Oc2ccc(Cl)cc2)c(O)c([N+](=O)[O-])c1 | 101 | 57* | -1 | 2 | 68*
O=C1CC(c2cccc([N+](=O)[O-])c2)c2c(ccc3ccccc23)N1 (stereo not drawn) | 91 | 55* | 0 | 1 | 49*
CCS(=O)(=O)c1ccc2oc(Nc3cc(C)cc(C)c3)nc2c1 | 92 | 16 | -4 | 0 | nt
CCN(CC(=O)Nc1ccc(NC(C)=O)cc1)C(=O)CCCSc1nc2ccccc2[nH]1 | 98 | -4 | 0 | 0 | nt
Cc1cc(Cl)ccc1OC(C)C(=O)Nc1ccc([N+](=O)[O-])cn1 (stereo not drawn) | 110 | 52* | 0 | 4 | 22
Cc1cccc(/C=N/Nc2cc(N3CCOCC3)nc(N3CCOCC3)n2)c1 | 102 | 16 | 0 | -4 | nt
CN(C)S(=O)(=O)c1ccc(N2CCCC2)c(C(=O)Nc2nc3c(ccc4ccccc43)s2)c1 | 99 | 92* | 0 | -67 | 10
FC(F)(F)c1ccccc1Cc1c(-c2ccc(Cl)cc2)nc2ccc(Br)cn12 | 102 | 45 | 0 | 18 | nt
COc1ccc(C2CC(c3ccccc3)=NN2C(=O)COC(=O)c2cccc(S(=O)(=O)N3CCOCC3)c2)cc1 (stereo not drawn) | 99 | 70* | 0 | -1 | 13
COc1cccc(-c2ncc3ccccc3c2COC(=O)N2CCCCC2)c1 | 96 | 11 | -2 | 4 | nt
SMILES | ABCB6 inh 2 | FAS-TE inh | hiPSC survival | SENP1 inh | FAS-TE conf
S=c1[nH]nc(COc2ccccc2)n1/N=C/c1c(Cl)cccc1Cl | 102 | 2 | 1 | 0 | nt
CNC(=O)c1[nH]cnc1C(=O)N[C@@H](CCCCNC(=O)OC(C)(C)C)C(=O)OC(C)(C)C | 99 | 7 | 0 | 1 | nt
Cc1ccc(NC(=O)C(C)c2ccc([N+](=O)[O-])cc2)cc1Cl (stereo not drawn) | 103 | 59* | 0 | 2 | 45
O=Cc1s/c(=N\S(=O)(=O)c2ccccc2)n(CCCCl)c1Cl | 117 | 76* | 8 | 9 | 83*
COC(=O)[C@]1(Cc2ccccc2)N[C@H](CN(C)C(=O)Nc2ccc(OC)cc2)[C@@H]2C(=O)N(C)C(=O)[C@@H]21 | 102 | -6 | -2 | 1 | nt
O=C(Nc1ccc(Cc2ccncc2)cc1)c1cccc([N+](=O)[O-])c1 | 94 | 66* | 2 | 2 | 70*
O=[N+]([O-])c1ccc(/C=N/Nc2nc(N3CCOCC3)nc(N3CCOCC3)n2)cc1 | 95 | 50* | 0 | -14 | 23
O=C(/C=C/c1cccc([N+](=O)[O-])c1)NCc1ccc2c(c1)OCO2 | 98 | 68* | 0 | 0 | 82*
Cc1ncc(C(O)c2ccccc2)n1Cc1ccccc1 (stereo not drawn) | 104 | -3 | 0 | 0 | nt
CC(NC(=O)COc1cccnc1[N+](=O)[O-])c1ccc(Cl)cc1 (stereo not drawn) | 98 | 12 | 0 | 0 | nt
CN(C(=O)COC(=O)c1ccc(C(C)(C)C)cc1)C1CCS(=O)(=O)C1 (stereo not drawn) | 102 | 31 | 0 | 0 | nt
COc1ccc(N(CC(=O)N/N=C/c2ccc(OC3CSC3)cc2)S(=O)(=O)c2ccccc2)cc1 | 95 | 50* | -1 | 1 | 6
O=[N+]([O-])c1c(Nc2ccc(O)cc2)cc(Cl)c2nonc12 | 138 | 60* | 1 | -1 | 44*
CCC1CCCCN1S(=O)(=O)c1ccc(NC(=O)c2nc(S(C)(=O)=O)ncc2Cl)cc1 (stereo not drawn) | 62* | 60* | 7 | -2 | 66*
COC(=O)[C@]1(Cc2ccccc2)N[C@H](c2ccc(-c3ccc(F)cc3)cc2)[C@@H]2C(=O)N(C)C(=O)[C@@H]21 | 92 | 85* | 1 | -5 | 28
CN(C)S(=O)(=O)c1ccc(C(=O)Nc2cc3c(cc2C(=O)O)OCCCO3)cc1 | 91 | -8 | 0 | 0 | nt
